According to ChEMBL document CHEMBL3596100, “The synthesis and biological activity of novel anthracenone-pyranones and anthracenone-furans” (Bioorg Med Chem, 2015):
The source made the active and inactive calls.

Experiments:
SJ-G2 = assay: (§1) Growth inhibition of human SJ-G2 cells after 72 hrs by MTT assay; assay type: functional
Method in brief: (§2)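 Cells kept in DMEM with 10% FBS, glutamine, penicillin/streptomycin at 37 °C, 5% CO2; plated in duplicate at 2500–4000 cells/well, dosed 24 h later during log growth. After 72 h drug exposure, MTT read at 540 nm. […] Assays in triplicate, standard error reported.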

A-431 = assay: Growth inhibition of human A431 cells after 72 hrs by MTT assay; assay type: functional; method in brief: as §2
A2780 = assay: Growth inhibition of human A2780 cells after 72 hrs by MTT assay; assay type: functional; method in brief: as §2
MCF7 = assay: Growth inhibition of human MCF7 cells after 72 hrs by MTT assay; assay type: functional; method in brief: as §2
HT-29 = assay: Growth inhibition of human HT-29 cells after 72 hrs by MTT assay; assay type: functional; method in brief: as §2
BE(2)-C = assay: (§3) Growth inhibition of human BE(2)-C cells after 72 hrs by MTT assay; assay type: functional; method in brief: as §2
SMA = assay: (§4) Growth inhibition of mouse SMA cells after 72 hrs by MTT assay; assay type: functional; method in brief: as §2
U-87MG ATCC = assay: (§5) Growth inhibition of human U87 cells after 72 hrs by MTT assay; assay type: functional; method in brief: as §2
DU-145 = assay: Growth inhibition of human DU145 cells after 72 hrs by MTT assay; assay type: functional; method in brief: as §2
NCI-H460 = assay: (§6) Growth inhibition of human H460 cells after 72 hrs by MTT assay; assay type: functional; method in brief: as §2
MIA = assay: (§7) Growth inhibition of human MIA cells after 72 hrs by MTT assay; assay type: functional; method in brief: as §2
[1] = as §1; assay type: functional; settings: SJ-G2, 72 h; method in brief: as §2
[2] = as §3; assay type: functional; method in brief: as §2
[3] = as §4; assay type: functional; method in brief: as §2
[4] = as §5; assay type: functional, U-87MG ATCC; settings: U-87 MG; method in brief: as §2
P338 = assay: Growth inhibition of mouse […] cells; assay type: functional, cell-based
[5] = as §6; assay type: functional; settings: NCI-H460, 72 h; method in brief: as §2
[6] = as §7; assay type: functional; method in brief: as §2

CCCc1cc2c(C)cc3c(c2oc1=O)C(=O)c1c(OC(C)C)cccc1C3=O
active: growth inhibition (GI) (SJ-G2) | growth inhibition (GI) (A-431) | growth inhibition (GI) (A2780) | growth inhibition (GI) (MCF7) | growth inhibition (GI) (HT-29) | growth inhibition (GI) (BE(2)-C) | growth inhibition (GI) (SMA) | growth inhibition (GI) (U-87MG ATCC) | growth inhibition (GI) (DU-145) | growth inhibition (GI) (NCI-H460) | growth inhibition (GI) (MIA)

Cc1cc2c(c3oc(C4(C)CO4)cc(=O)c13)C(=O)c1c(O)cccc1C2=O (racemic)
840 nM: GI50 (DU-145; DU-145, 72 h)
950 nM: GI50 (A-431; A-431, 72 h)
800 nM: GI50 [1]
2000 nM: GI50 (HT-29; HT-29, 72 h)
290 nM: GI50 (A2780; A2780, 72 h)
900 nM: GI50 [6]
1 nM: IC50 (P338)
160 nM: GI50 [3]
1300 nM: GI50 (MCF7; MCF7, 72 h)
2100 nM: GI50 [5]
990 nM: GI50 [4]
170 nM: GI50 [2]

CCCCCCc1cc2c(C)cc3c(c2o1)C(=O)c1c(OC(C)C)cccc1C3=O
active: growth inhibition (GI) (SJ-G2) | growth inhibition (GI) (A-431) | growth inhibition (GI) (A2780) | growth inhibition (GI) (MCF7) | growth inhibition (GI) (HT-29) | growth inhibition (GI) (BE(2)-C) | growth inhibition (GI) (SMA) | growth inhibition (GI) (U-87MG ATCC) | growth inhibition (GI) (DU-145) | growth inhibition (GI) (NCI-H460) | growth inhibition (GI) (MIA)

CCCCCCc1cc2c(C)cc3c(c2oc1=O)C(=O)c1c(O)cccc1C3=O
active: growth inhibition (GI) (SJ-G2) | growth inhibition (GI) (A-431) | growth inhibition (GI) (A2780) | growth inhibition (GI) (MCF7) | growth inhibition (GI) (HT-29) | growth inhibition (GI) (BE(2)-C) | growth inhibition (GI) (SMA) | growth inhibition (GI) (U-87MG ATCC) | growth inhibition (GI) (DU-145) | growth inhibition (GI) (NCI-H460) | growth inhibition (GI) (MIA)

Cc1cc2c(c3oc(=O)c(-c4ccccc4)cc13)C(=O)c1c(OC(C)C)cccc1C2=O
active: growth inhibition (GI) (SJ-G2) | growth inhibition (GI) (A-431) | growth inhibition (GI) (A2780) | growth inhibition (GI) (MCF7) | growth inhibition (GI) (HT-29) | growth inhibition (GI) (BE(2)-C) | growth inhibition (GI) (SMA) | growth inhibition (GI) (U-87MG ATCC) | growth inhibition (GI) (DU-145) | growth inhibition (GI) (NCI-H460) | growth inhibition (GI) (MIA)

Cc1cc2c(c3oc(-c4ccccc4)cc13)C(=O)c1c(O)cccc1C2=O
active: growth inhibition (GI) (A-431) | growth inhibition (GI) (A2780) | growth inhibition (GI) (MCF7) | growth inhibition (GI) (HT-29) | growth inhibition (GI) (BE(2)-C) | growth inhibition (GI) (SMA) | growth inhibition (GI) (U-87MG ATCC) | growth inhibition (GI) (NCI-H460) | growth inhibition (GI) (MIA)

CCCCc1cc2c(C)cc3c(c2oc1=O)C(=O)c1c(OC(C)C)cccc1C3=O
active: growth inhibition (GI) (SJ-G2) | growth inhibition (GI) (A-431) | growth inhibition (GI) (A2780) | growth inhibition (GI) (MCF7) | growth inhibition (GI) (HT-29) | growth inhibition (GI) (BE(2)-C) | growth inhibition (GI) (SMA) | growth inhibition (GI) (U-87MG ATCC) | growth inhibition (GI) (DU-145) | growth inhibition (GI) (NCI-H460) | growth inhibition (GI) (MIA)

CCCc1cc2c(C)cc3c(c2o1)C(=O)c1c(OC(C)C)cccc1C3=O
active: growth inhibition (GI) (SJ-G2) | growth inhibition (GI) (A-431) | growth inhibition (GI) (A2780) | growth inhibition (GI) (MCF7) | growth inhibition (GI) (HT-29) | growth inhibition (GI) (BE(2)-C) | growth inhibition (GI) (SMA) | growth inhibition (GI) (U-87MG ATCC) | growth inhibition (GI) (DU-145) | growth inhibition (GI) (NCI-H460) | growth inhibition (GI) (MIA)

Cc1cc2c(c3oc(-c4ccccc4)cc13)C(=O)c1c(OC(C)C)cccc1C2=O
active: growth inhibition (GI) (A-431) | growth inhibition (GI) (A2780) | growth inhibition (GI) (MCF7) | growth inhibition (GI) (HT-29) | growth inhibition (GI) (BE(2)-C) | growth inhibition (GI) (SMA) | growth inhibition (GI) (U-87MG ATCC) | growth inhibition (GI) (NCI-H460) | growth inhibition (GI) (MIA)

CCC(C)(OCc1ccccc1)c1cc2c(C)cc3c(c2oc1=O)C(=O)c1c(OC(C)C)cccc1C3=O (configuration not stated)
active: growth inhibition (GI) (SJ-G2) | growth inhibition (GI) (A-431) | growth inhibition (GI) (A2780) | growth inhibition (GI) (MCF7) | growth inhibition (GI) (HT-29) | growth inhibition (GI) (BE(2)-C) | growth inhibition (GI) (SMA) | growth inhibition (GI) (U-87MG ATCC) | growth inhibition (GI) (DU-145) | growth inhibition (GI) (NCI-H460) | growth inhibition (GI) (MIA)

CCCCCCc1cc(=O)c2c(C)cc3c(c2o1)C(=O)c1c(O)cccc1C3=O
active: growth inhibition (GI) (SJ-G2) | growth inhibition (GI) (A-431) | growth inhibition (GI) (A2780) | growth inhibition (GI) (MCF7) | growth inhibition (GI) (HT-29) | growth inhibition (GI) (BE(2)-C) | growth inhibition (GI) (U-87MG ATCC) | growth inhibition (GI) (DU-145) | growth inhibition (GI) (NCI-H460) | growth inhibition (GI) (MIA)

Cc1cc2c(c3oc(-c4ccccc4)cc(=O)c13)C(=O)c1c(O)cccc1C2=O
active: growth inhibition (GI) (A-431) | growth inhibition (GI) (A2780) | growth inhibition (GI) (MCF7) | growth inhibition (GI) (HT-29) | growth inhibition (GI) (BE(2)-C) | growth inhibition (GI) (SMA) | growth inhibition (GI) (U-87MG ATCC) | growth inhibition (GI) (DU-145) | growth inhibition (GI) (NCI-H460) | growth inhibition (GI) (MIA)

Cc1cc2c(c3oc(=O)c(CCCC#N)cc13)C(=O)c1c(OC(C)C)cccc1C2=O
active: growth inhibition (GI) (SJ-G2) | growth inhibition (GI) (A-431) | growth inhibition (GI) (A2780) | growth inhibition (GI) (MCF7) | growth inhibition (GI) (HT-29) | growth inhibition (GI) (BE(2)-C) | growth inhibition (GI) (SMA) | growth inhibition (GI) (U-87MG ATCC) | growth inhibition (GI) (DU-145) | growth inhibition (GI) (NCI-H460) | growth inhibition (GI) (MIA)

CCCCCCc1cc2c(C)cc3c(c2oc1=O)C(=O)c1c(OC(C)C)cccc1C3=O
active: growth inhibition (GI) (SJ-G2) | growth inhibition (GI) (A-431) | growth inhibition (GI) (A2780) | growth inhibition (GI) (MCF7) | growth inhibition (GI) (HT-29) | growth inhibition (GI) (BE(2)-C) | growth inhibition (GI) (U-87MG ATCC) | growth inhibition (GI) (DU-145) | growth inhibition (GI) (NCI-H460) | growth inhibition (GI) (MIA)

Cc1cc2c(c3oc(C(=O)c4ccccc4)cc13)C(=O)c1c(O)cccc1C2=O
active: growth inhibition (GI) (A-431) | growth inhibition (GI) (A2780) | growth inhibition (GI) (MCF7) | growth inhibition (GI) (HT-29) | growth inhibition (GI) (BE(2)-C) | growth inhibition (GI) (SMA) | growth inhibition (GI) (U-87MG ATCC) | growth inhibition (GI) (NCI-H460) | growth inhibition (GI) (MIA)
